From ChEMBL document CHEMBL1126871, “Non-steroidal glucocorticoid-like substances: receptor binding and in vivo activity” (J Med Chem, 1993) come the findings set out here.

Test [1] concerns the target T1, Glucocorticoid receptor (Rattus norvegicus) (UniProt P06536).
T1 sequence (whole entry): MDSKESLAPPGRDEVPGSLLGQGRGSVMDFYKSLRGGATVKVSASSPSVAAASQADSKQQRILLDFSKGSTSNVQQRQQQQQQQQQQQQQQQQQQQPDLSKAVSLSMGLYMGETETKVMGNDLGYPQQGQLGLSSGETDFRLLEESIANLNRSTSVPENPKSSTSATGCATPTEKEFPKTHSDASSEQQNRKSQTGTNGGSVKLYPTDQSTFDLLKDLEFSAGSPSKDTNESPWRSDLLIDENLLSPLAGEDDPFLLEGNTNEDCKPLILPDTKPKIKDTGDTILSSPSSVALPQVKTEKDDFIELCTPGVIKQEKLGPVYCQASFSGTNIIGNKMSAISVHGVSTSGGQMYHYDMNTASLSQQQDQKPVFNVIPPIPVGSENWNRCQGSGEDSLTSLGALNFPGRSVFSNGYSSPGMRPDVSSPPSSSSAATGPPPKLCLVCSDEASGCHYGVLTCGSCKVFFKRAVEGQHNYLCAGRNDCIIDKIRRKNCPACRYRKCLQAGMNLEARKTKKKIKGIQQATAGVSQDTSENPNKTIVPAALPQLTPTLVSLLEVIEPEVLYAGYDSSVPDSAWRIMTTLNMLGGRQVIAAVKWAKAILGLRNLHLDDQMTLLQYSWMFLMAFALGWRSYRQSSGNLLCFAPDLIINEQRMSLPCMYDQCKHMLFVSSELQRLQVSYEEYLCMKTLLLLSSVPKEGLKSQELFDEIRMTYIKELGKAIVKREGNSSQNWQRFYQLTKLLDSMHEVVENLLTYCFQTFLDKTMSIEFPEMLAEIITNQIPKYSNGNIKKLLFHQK
In words: In vivo glucocorticoid profile, depression of thymus weight in rat at 5 mg/kg peroral dose. In kind it is functional, organism-based. Details: dose 5 mg/kg. A digest of the protocol: (§1)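 Two-week oral glucocorticoid profile in rats. Thymus weight, adrenal weight and body weight gain are each expressed as % change from control.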

The target of test [2] is T1, Glucocorticoid receptor (Rattus norvegicus). In words: In vivo glucocorticoid profile, depression of adrenal weight in rat at 5 mg/kg peroral dose. It is filed as functional, organism-based. Details: dose 5 mg/kg. A digest of the protocol:
as §1

Test [3] has the same target. In words: (§2) In vivo glucocorticoid profile, depression of body weight gain without altered food consumption in rat at 5 mg/kg peroral dose. It is filed as functional, organism-based. Details: dose 5 mg/kg. A digest of the protocol: as §1
For test [4] the target is unchanged. Nature of the test: In vivo anti-inflammatory activity in the rat, alpha-tocopherol filled pouch peroral dose. It is filed as functional, organism-based. A digest of the protocol:
(§3)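 Rats receive an air-filled pouch injected with 0.5 mL DL-α-tocopherol. Oral doses are given daily for 7 days, starting on the day of pouch formation, as suspensions in 1% gum tragacanth. ED50 is in mg/kg po.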

The target is the same in test [5]. In words: In vivo glucocorticoid profile, depression of thymus weight in rat at 0.2 mg/kg peroral dose. It is filed as functional, organism-based. Details: dose 0.2 mg/kg. A digest of the protocol:
as §1

Test [6] has the same target. Nature of the test: (§4) In vivo glucocorticoid profile, depression of adrenal weight in rat at 1 mg/kg peroral dose. In kind it is functional, organism-based. Details: dose 1 mg/kg. A digest of the protocol: (§5)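 Two-week oral dosing test in rats. At the end, thymus weight, adrenal weight and body weight gain are recorded and expressed as % change from control.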
The target is the same in test [7]. In words: (§6) In vivo glucocorticoid profile, depression of body weight gain without altered food consumption in rat at 1 mg/kg peroral dose. In kind it is functional, organism-based. Details: dose 1 mg/kg. A digest of the protocol: as §5
Test [8] has the same target. In words: In vivo glucocorticoid profile, depression of body weight gain without altered food consumption in rat at 0.2 mg/kg peroral dose. It is filed as functional, organism-based. Details: dose 0.2 mg/kg. A digest of the protocol: as §1
The target is the same in test [9]. Nature of the test: (§7) In vivo glucocorticoid profile, depression of thymus weight in rat at 1 mg/kg peroral dose. In kind it is functional, organism-based. Details: dose 1 mg/kg. A digest of the protocol: as §5
Test [10] has the same target. Nature of the test: In vivo glucocorticoid profile, depression of adrenal weight in rat at 0.2 mg/kg peroral dose. It is filed as functional, organism-based. Details: dose 0.2 mg/kg. A digest of the protocol:
as §1

Test [11] has the same target. Nature of the test: Relative binding affinity (RBA) for glucocorticoid receptor from rat liver cytosol by displacement of [3H]-RU-28,362. A digest of the protocol:
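Competitive binding to glucocorticoid receptor in liver cytosol from adrenalectomized rats, with [3H]RU28362 as ligand. RBA is derived from the concentrations of dexamethasone and of competitor giving 50% binding inhibition. A value of zero means binding was too low to measure.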
In general terms: In a radioligand displacement assay an active substance lowers the binding of a labelled ligand.

Test [12] shares this target. In words: (§8) In vivo glucocorticoid profile, depression of adrenal weight in rat at 25 mg/kg peroral dose. It is filed as functional, organism-based. Details: dose 25 mg/kg. A digest of the protocol: as §5
For test [13] the target is unchanged. The test is described as §4. It is filed as functional, organism-based. Details: dose 1 mg/kg. A digest of the protocol: as §1
The source holds these as a separate data set.

Test [14] shares this target. Described as §7. It is filed as functional, organism-based. Details: dose 1 mg/kg. A digest of the protocol:
as §1
The source holds these as a separate data set.

For test [15] the target is unchanged. In words: (§9) In vivo glucocorticoid profile, depression of body weight gain without altered food consumption in rat at 25 mg/kg peroral dose. In kind it is functional, organism-based. Details: dose 25 mg/kg. A digest of the protocol:
as §5

Test [16] has the same target. The test is described as §2. In kind it is functional, organism-based. Details: dose 5 mg/kg. A digest of the protocol: as §5
The source holds these as a separate data set.

For test [17] the target is unchanged. Nature of the test: (§10) In vivo glucocorticoid profile, depression of thymus weight in rat at 25 mg/kg peroral dose. It is filed as functional, organism-based. Details: dose 25 mg/kg. A digest of the protocol:
as §5

The target is the same in test [18]. Described as §6. It is filed as functional, organism-based. Details: dose 1 mg/kg. A digest of the protocol:
as §1
The source holds these as a separate data set.

The target is the same in test [19]. Nature of the test: In vivo antiinflammatory activity in the rat, alpha-tocopherol filled pouch peroral dose; IA = inactive. It is filed as functional, organism-based. A digest of the protocol:
as §3

For test [20] the target is unchanged. The test is described as §9. It is filed as functional, organism-based. Details: dose 25 mg/kg. A digest of the protocol: as §1
The source holds these as a separate data set.

Test [21] has the same target. The test is described as §8. It is filed as functional, organism-based. Details: dose 25 mg/kg. A digest of the protocol: as §1
This is another data set of the same source.

Test [22] shares this target. Nature of the test: In vivo antiinflammatory activity in the rat, alpha-tocopherol filled pouch 70 mg/kg peroral dose; IA = inactive. Details: dose 70 mg/kg. In kind it is functional, organism-based.
Test [23] shares this target. Described as §10. In kind it is functional, organism-based. Details: dose 25 mg/kg. A digest of the protocol:
as §1
This is another data set of the same source.

For test [24] the target is unchanged. In words: In vivo antiinflammatory activity in the rat, alpha-tocopherol filled pouch 100 mg/kg peroral dose; IA = inactive. In kind it is functional, organism-based. Details: dose 100 mg/kg. A digest of the protocol: as §3
Test [25] has the same target. In words: In vivo glucocorticoid profile, depression of body weight gain without altered food consumption in rat at 100 mg/kg peroral dose. Details: dose 100 mg/kg. It is filed as functional, organism-based. A digest of the protocol: as §1
Test [26] has the same target. In words: In vivo glucocorticoid profile, depression of thymus weight in rat at 100 mg/kg peroral dose. It is filed as functional, organism-based. Details: dose 100 mg/kg. A digest of the protocol:
as §1

For test [27] the target is unchanged. In words: In vivo glucocorticoid profile, depression of adrenal weight in rat at 100 mg/kg peroral dose. Details: dose 100 mg/kg. It is filed as functional, organism-based. A digest of the protocol: as §1

The source made the active and inactive calls. The rule behind the calls is not given here.

For `C#CCN1C(=O)N(CC#C)C(=O)C2(CC=C3[C@H](CCC4=Cc5c(cnn5-c5ccc(F)cc5)C[C@@]43C)O2)C1=O`, the Change in test [1] and in test [2] was 0% each time. In test [3], this molecule had a Weight gain of 0.
For orientation: ED50 means the dose that gives a 50% effect, or the effect in half of the subjects. `CN1C(=O)N(C)C(=O)C2(CC=C3[C@H](CCC4=Cc5c(cnn5-c5ccc(F)cc5)C[C@@]43C)O2)C1=O` (stereo in doubt; 12a) gave a 50% effective dose (ED50) in test [4] of 2 mg/kg. Further, the Change in [1] was -83%; in test [5] it was -28%; in [6] it was -57%; in test [2], -63%; in test [9], -71%; in [10], -25%. The Weight gain was -127 in test [7], -55 in test [8] and -236 in [3].
`CN1C(=O)N(C)C(=O)C2(CC=C3[C@H](CC[C@H]4Cc5c(cnn5-c5ccncc5)C[C@]34C)O2)C1=O` had an RBA in [11] of 0%.
As to `C[C@]12Cc3cnn(-c4ccc(F)cc4)c3C=C1CC[C@@H]1OC3(CC=C12)C(=O)NC(=O)NC3=O`, the Change in test [12] is -53%; in test [13], 0%; in test [1], -72%; in test [2] it was -30%; in test [14] it was 0%; in test [17], -84%. Besides, the ED50 in [4] was determined as 4 mg/kg. Besides, the Weight gain in test [7] was -65; in test [15], -180; in test [16], -140.
Turning to `C[C@]12Cc3cnn(-c4ccc(F)cc4)c3C=C1CC[C@@H]1OC3(CC=C12)C(=O)c1ccccc1C3=O`, the Change in test [13] was -56%; in test [1] it was -79%; in test [2], -64%; in test [14], -61%. The 50% effect level in [4] (ED50) was put at a dose of 10 mg/kg. Further, the Weight gain is -129 in test [18] and -224 in test [3].
As to `C[C@]12Cc3cnn(-c4ccccc4)c3C=C1CC[C@@H]1OC3(CC=C12)C(=O)c1ccccc1C3=O`, the Change in test [12] was -50%; in test [1] it was -51%; in test [2] it was -38%; in test [17], -62%. Also, in [19], the ED50 entry is “inactive”. The Weight gain in test [20] is -86; in test [3], -62.
Consider `COC(=O)CN1C(=O)N(CC(=O)OC)C(=O)C2(CC=C3[C@H](CCC4=Cc5c(cnn5-c5ccc(F)cc5)C[C@@]43C)O2)C1=O`, for which the Change in [21] and in [23] was 0% throughout. The molecule further had a Weight gain in test [20] of 0. In addition, the ED50 result in test [22] is “inactive”.
Take `CCOC(=O)C1(C(=O)OCC)CCC=C2[C@@H]1CCC1=Cc3c(cnn3-c3ccc(F)cc3)C[C@@]12C`: in [24], the ED50 entry is “inactive”. The Change in test [1] was 0%; in test [2], 0%; in test [26], -80%; in [27], -47%. In addition, the Weight gain was -186 in [25] and 0 in [3].
Molecule `C[C@]12CCC(=O)C=C1CC[C@@H]1[C@@H]2[C@@H](O)C[C@@]2(C)[C@H]1CC[C@]2(O)C(=O)CO` returned an ED50 in test [4] of 18 mg/kg.
